In ChEMBL document CHEMBL3871266, “Synthesis and cytotoxic activity of novel A-ring cleaved ursolic acid derivatives in human non-small cell lung cancer cells” (Eur J Med Chem, 2016):
pIC50: −log10 of the molar value. The source made the active and inactive calls. The rule behind the calls is not given here.

Columns and labels:
[1] = Cytotoxicity against human NCI-H460 cells expressing CTR5 gene assessed as reduction in cell viability measured after 72 hrs by CellTiter-Blue cell viability assay; type: functional, cell-based; conditions: Homo sapiens, NCI-H460, 72 h; read-out: IC50
Procedure, shortened: (§1)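 Monolayer cultures in RPMI-1640 with 10% FBS at 37°C, seeded at 850 (H460 CTR5), 660 (H460 LKB1+/+) or 1780 (H322) cells/well so that the end point reaches 70–80% confluence. Treated 72h; vehicle 0.15% DMSO. CellTiter-Blue added until colour change (50–60, 80–90 or 100–120 min respectively), fluorescence read at 590 nm. IC50 by nonlinear regression; three independent experiments.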

[2] = Cytotoxicity against human NCI-H322 cells assessed as reduction in cell viability measured after 72 hrs by CellTiter-Blue cell viability assay; type: functional, cell-based; conditions: Homo sapiens, NCI-H322, 72 h; read-out: IC50; procedure, shortened: as §1
[3] = Cytotoxicity against human NCI-H322 spheroids assessed as reduction in cell viability measured after 96 hrs by CellTiter-Glo luminescence viability assay; type: functional; conditions: NCI-H322, 96 h
Procedure, shortened: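 Spheroids grown in round-bottom ultralow-attachment wells, 495 (H460 CTR5) or 650 (H322) cells/well. Drug exposure 96h with DMSO vehicle. CellTiter-Glo added, shaken 20 min, left 10 min, then luminescence read. IC50 by nonlinear regression; three independent experiments.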

[4] = test system: NCI-H460; assay: Induction of apoptosis in human NCI-H460 cells expressing CTR5 gene assessed as early apoptotic cells at 5 uM measured after 72 hrs by Annexin V-Cy5/propidium iodide staining-based flow cytometry (reference value: 1.7%); type: functional
[5] = test system: NCI-H460; assay: Induction of apoptosis in human NCI-H460 cells expressing CTR5 gene assessed as downregulation of Bcl2 expression at 3 to 5.5 uM measured after 24 hrs by Western blot analysis; type: functional, cell-based
Procedure, shortened: (§2)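 Cells were seeded at 3×10^5 (H460) or 4.2×10^5 (H322) per dish and treated 24h later with DMSO or a concentration series for 24h. Lysed in cold RIPA with phosphatase and protease inhibitors, then sonicated. 30 μg protein run on Bis-Tris gels and transferred to nitrocellulose or PVDF. Detection used infrared secondary antibodies on an Odyssey imager. Signal normalized to β-actin or GAPDH and to DMSO control; three independent experiments.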

[6] = test system: NCI-H460; assay: Induction of apoptosis in human NCI-H460 cells expressing CTR5 gene assessed as downregulation of Mcl1 short isoform expression at 3 to 4.5 uM measured after 24 hrs by Western blot analysis; type: functional, cell-based; procedure, shortened: as §2
[7] = test system: NCI-H460; assay: Induction of autophagy in human NCI-H460 cells expressing CTR5 gene assessed as acidic vesicular organelle formation at 4 uM measured after 72 hrs by acridine orange dye based flow cytometry (reference value: 91.2%); type: functional
[8] = test system: NCI-H460; assay: Induction of apoptosis in human NCI-H460 cells expressing CTR5 gene assessed as early apoptotic cells at 20 uM measured after 72 hrs by Annexin V-Cy5/propidium iodide staining-based flow cytometry (reference value: 1.8%); type: functional
[9] = test system: NCI-H460; assay: Induction of apoptosis in human NCI-H460 cells expressing CTR5 gene assessed as late apoptotic cells at 20 uM measured after 72 hrs by Annexin V-Cy5/propidium iodide staining-based flow cytometry (reference value: 2.7%); type: functional
[10] = test system: NCI-H460; assay: Induction of apoptosis in human NCI-H460 cells expressing CTR5 gene assessed as necrotic cells at 20 uM measured after 72 hrs by Annexin V-Cy5/propidium iodide staining-based flow cytometry (reference value: 0.9%); type: functional
[11] = test system: NCI-H460; assay: Induction of apoptosis in human NCI-H460 cells expressing CTR5 gene assessed as early apoptotic cells at 4 uM measured after 72 hrs by Annexin V-Cy5/propidium iodide staining-based flow cytometry (reference value: 1.8%); type: functional
[12] = test system: NCI-H460; assay: Induction of apoptosis in human NCI-H460 cells expressing CTR5 gene assessed as viable cells at 4 uM measured after 72 hrs in presence of autophagy inhibitor chloroquine by Annexin V-Cy5/propidium iodide staining-based flow cytometry (reference value: 94.6%); type: functional; conditions: NCI-H460, 72 h, read-out: Activity
[13] = test system: NCI-H460; assay: Induction of apoptosis in human NCI-H460 cells expressing CTR5 gene assessed as late apoptotic cells at 4 uM measured after 72 hrs in presence of autophagy inhibitor chloroquine by Annexin V-Cy5/propidium iodide staining-based flow cytometry (reference value: 2.7%); type: functional
[14] = test system: NCI-H460; assay: Decrease in mTOR level in human NCI-H460 cells expressing CTR5 gene at 3 to 5.5 uM measured after 24 hrs by Western blot analysis; type: functional, cell-based; procedure, shortened: as §2
[15] = test system: NCI-H460; assay: Increase in Beclin1 level in human NCI-H460 cells expressing CTR5 gene at 3 to 5.5 uM measured after 24 hrs by Western blot analysis; type: functional, cell-based; procedure, shortened: as §2
[16] = Downregulation of p62 level in human NCI-H460 cells expressing CTR5 gene at 3 to 5.5 uM measured after 24 hrs by Western blot analysis; type: functional, cell-based; procedure, shortened: as §2
[17] = Upregulation of LC3-2 level in human NCI-H460 cells expressing CTR5 gene at 3.5 uM measured after 24 hrs by reverse-phase protein array method relative to control; type: functional, cell-based
[18] = molecular target: Serine/threonine-protein kinase mTOR (Homo sapiens) (UniProt P42345); assay: Inhibition of mTOR in human NCI-H460 cells expressing CTR5 gene assessed as decrease in S6 phosphorylation at S240/44 site by reverse-phase protein array method relative to control; type: cell-based
[19] = test system: NCI-H460; assay: Induction of autophagy in human NCI-H460 cells expressing CTR5 gene measured after 24 hrs by reverse-phase protein array method; type: functional, cell-based

C=C(C)[C@@H]1CC[C@]2(C)[C@H](C[C@@H](F)C34OC(=O)[C@@]5(CC[C@@H](C)[C@H](C)[C@@H]35)CC[C@]42C)[C@@]1(C)CCC(=O)NCCC
pIC50 [1]: 5.59
pIC50 [2]: 5.48
pIC50 [3]: 5.00
Activity [4]: 13.4%
Activity [5]: Dose-dependent effect
Activity [6]: Dose-dependent effect
Activity [7]: 66.7%
Activity [8]: 2.8%
Activity [9]: 2%
Activity [10]: 0.9%
Activity [11]: 7.6%
viability at 4 µM [12]: 77.4%
Activity [13]: 11.5%
Activity [14]: Active
Activity [15]: Active
Activity [16]: Active
Activity [17]: 10.7%
inhibition [18]: 8.4%
Activity [19]: Active
